This excerpt belongs to a sample that is enriched for hits.
L major viab = Leishmania major promastigote growth inhibition, primary screen | Leishmania major promastigotes, resazurin fluorescence viability | inhibition, % at 10 µM | 200,000 compounds, 9% hits; in the data active = inhibition above about 50%;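 note: promastigotes grown with compound for 44 hours at 28 °C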
CHOP inhibitor = inhibitors of CHOP promoter induction, primary screen, cell-based, unfolded protein response, luciferase reporter; inhibition, % at 10 µM; AID 2732, 2010; 220,000 compounds, 3.8% hits; CHO-K1 CHOP-promoter luciferase, tunicamycin-induced, 15-18 h;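 active = compounds that reduced the stress-induced luciferase reporter signal by more than about 70% of percent inhibition, limit read from the data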;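 note: 0% = tunicamycin plus vehicle and 100% = wells without tunicamycin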
CHOP UPR activ = activators of apoptotic CHOP UPR arm, primary screen, cell-based, CHO-CHOP luciferase reporter, luminescence, uHTS; UPR activation; percent of tunicamycin response over DMSO baseline; 330,000 compounds, 0.34% hits; activation, % at 10 µM; AID 449763, 2010;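 active = at 10 µM dose, activation of 40% or more, normalized to positive control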;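 note: 100% = tunicamycin at 10 µg/mL and 0% = DMSO alone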
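Test system: CHO CHOP reporter cells. Input: 500 CHO-CHOP cells per well. Medium: F12 with 10% FBS. Technique: luciferase luminescence. Measure: percent activation relative to tunicamycin control. Dosing: 10 µM compound, 0.5% DMSO. Timing: 16-18 h cell attachment, then 6 h compound exposure, 37 °C.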
Dynein cargo inh = inhibitors of GR-EGFP nuclear translocation, primary screen, dynein cargo transport inhibitor project, imaging, high-content, 3617.4 mouse cells. test concentration mostly 20 µM; stimulated with dexamethasone, 1 µM; active compounds read low. z-score, hits read low. 220,000 compounds, 0.47% hits;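 active = plate z-score of nuclear minus cytoplasmic receptor signal below a set negative limit, without overly bright fluorescence or cell loss, cut at about -3.5 in these data, passing the limit was not always enough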;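 note: z-score of nuclear minus cytoplasmic ring GR-EGFP intensity difference per well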
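medium = tetracycline-free induction medium containing charcoal-stripped FBS | also added = 1.0 µM final dexamethasone stimulus | schedule = 48 h induction, 1 h compound, 30 min dex at 37 °C | technique = fixed, Hoechst-stained cells imaged at 10x for EGFP | measure = GR-EGFP nuclear translocation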
T cruzi repl = inhibitors of intracellular T. cruzi growth, primary screen, luminescence, NIH3T3 host cells. T. cruzi beta-gal in NIH3T3, 90 h. inhibition, % (concentration not given with the values). 300,000 compounds, 1.4% hits;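 active = mean inhibition across valid replicates above about 55%, limit read from the data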;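 note: signal also drops with host cell toxicity which is not excluded here; 0% = plate median of DMSO wells and 100% = zero luminescence signal; higher percent means less beta-gal luminescence so fewer parasites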
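Assay system: NIH/3T3 fibroblasts plus reporter T. cruzi. Amount: NIH/3T3 cells, 5,000 per well. Buffer or medium: DMEM, 2% fetal bovine serum. Doses: compound pinned at 50 nL/well, DMSO. Schedule: ≥90 h infection period, 3 h prior cell attachment. Signal: luminescent β-galactosidase signal after 60 min lysis. Read-out: parasite load inhibition, %.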
XBP1 UPR activ = activators of adaptive XBP1 UPR arm, primary screen, cell-based, CHO-XBP1 luciferase reporter, luminescence, uHTS; activation, % at 20 µM; 330,000 compounds, 0.33% hits; IRE1-XBP1 UPR activation; percent of tunicamycin response, DMSO as zero;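 active = versus positive control, 20 µM dose yields 30% or more activation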;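 note: 100% = tunicamycin at 10 µg/mL and 0% = DMSO only wells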
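Material: CHO-XBP1 cells stably carrying IRE1-XBP1-driven luciferase reporter | Medium: F12 with 10% serum | Compound dosing: 20 µM single concentration, DMSO 1% | Incubation: Overnight seeding at 37 °C, 6 h compound treatment at 37 °C | Detection: Steady-Glo luminescence read | Read-out basis: % activation of reporter signal versus tunicamycin and DMSO controls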
Lmaj promast 1uM = Leishmania major promastigote growth inhibition, confirmation, 1 µM repeat of primary hits; 1,100 compounds, 13% hits; L. major promastigote growth, resazurin fluorescence, 48 h; shares compounds with L major viab; inhibition, % at 1 µM;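 active = inhibition above about 50% in both repeat tests, limit read from the data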
Numbers without * were called inactive; u = inconclusive; x = no result given.

SMILES	L major viab	CHOP inhibitor	CHOP UPR activ	Dynein cargo inh	T cruzi repl	XBP1 UPR activ	Lmaj promast 1uM
CCNC(=O)N(C)C[C@H]1N[C@@](CC)(C(=O)OC)[C@H]2C(=O)N(Cc3ccccc3)C(=O)[C@@H]12	x	x	2	x	x	0	x
COC(=O)c1cc(C)sc1NC(=O)C1CC(=O)NN1Cc1ccccc1 (stereo unspecified)	95*	12	4	0.36	-4	-2	2
COc1ccc(C(=S)N2CCOCC2)cc1OC(=O)c1ccccc1Cl	x	x	2	x	6	3	x
CCCCN(c1ccccc1)S(=O)(=O)c1cccc2cccnc12	x	-2	-1	0.34	5	-3	x
COc1ccc(-n2cc(CN[C@H]3CCCCNC3=O)c(-c3cccc(F)c3)n2)cc1	x	19	0	-1.1	5	3	x
CN(CCCN1CCOCC1)Cc1nc(-c2ccccc2)no1	78*	-8	1	-0.98	12	-2	x
c1cc2c(cc1C1=NNC(=NC3CC3)SC1)OCCO2	-2	98*	-10	0.22	0	-15	x
CCN(CC(=O)NCc1cccs1)c1ccc(S(=O)(=O)N2CCN(C)CC2)cn1	x	5	0	-0.89	-7	-1	x
CCN(CC)c1ccc(CN2CCCCCC2)cc1	90*	13	-1	-0.28	48	9	28
Cc1noc(/C=C/c2ccco2)c1S(=O)(=O)N1CCC(C(=O)NCc2ccco2)CC1	77*	3	0	0.077	20	3	-15
O=Nc1c2cc(-c3ccccc3)[nH]nc-2c2ccccc12	65*	92*	x	-0.014	-4	x	54*
CCCN(Cc1cc2ccc(C)cc2[nH]c1=O)S(=O)(=O)c1ccccc1	64*	52	1	-0.067	9	4	-12
O=C(c1ccncc1)N1CCN(S(=O)(=O)c2cccc(C(F)(F)F)c2)CC1	x	x	-1	x	x	0	x
C[C@@H](OC(=O)N1CCCCC1)[C@H]1O[C@]2(C)CCCC[C@H]1O2	x	x	-1	x	x	-4	x
O=C(NCc1ccccc1)C1CCCN(C(=O)c2ccc(F)cc2)C1 (stereo unspecified)	x	x	1	x	x	-3	x
Cc1c(C(=O)Nc2ccncc2)sc2nc(-c3ccc(F)cc3)cn12	99*	47	5	0.078	29	4	19
CCOc1ccc(S(=O)(=O)N2CCC(C(=O)NCC3CCCO3)CC2)cc1Cl (stereo unspecified)	x	x	0	x	-2	4	x
COc1ccc(OC(C)C(=O)N(C)Cc2nc(-c3cccc(C)c3)no2)cc1 (stereo unspecified)	x	x	1	x	13	4	x
N#CC1=C(c2ccccc2)/C(=C/c2ccccc2)OC1=O	92*	108*	-8	-0.16	2	-17	1
O=C1/C(=C/c2ccc(O)cc2)SC(=S)N1Cc1cccnc1	60*	69	1	-1.1	10	9	-13
COc1ccc(OC)c(NC(=O)CSc2ncnc3c2cnn3-c2ccccc2Cl)c1	25	80*	6	0.14	15	8	x
O=[N+]([O-])c1ccc(NNC(=S)Nc2ccc(F)cc2)cc1	101*	-28	4	-1.1	8	-3	79*
CC1=CC2(O)OCCN(CCO)C2=CC1=O (stereo unspecified)	99*	-7	0	0.55	-19	-1	-10
CC(=O)c1cccc(NC(=O)CNC(=O)Cc2ccccc2)c1	x	x	0	x	-12	2	x
COc1ccc2c(c1)OCC1=C2CCC2(C)C(=O)CC=C12 (stereo unspecified)	52*	-71	3	-2.3	1	-4	23
SMILES	L major viab	CHOP inhibitor	CHOP UPR activ	Dynein cargo inh	T cruzi repl	XBP1 UPR activ	Lmaj promast 1uM
COc1ccc(CC(=O)OC(C)CN2CCCC2)cc1 (stereo unspecified)	100*	10	0	3	-13	1	-11
Cc1cc(C)n(CC(=O)NNC(=O)COc2ccc(Br)cc2F)n1	x	x	0	x	x	0	x
CCOC(=O)C(CC(=O)Nc1nc(C(C)=O)c(C)s1)C(C)c1ccccc1 (stereo unspecified)	x	x	0	x	-5	-3	x
O=C(CCCN1C(=O)/C(=C\c2ccccc2)SC1=S)Nc1cccc(C(=O)O)c1	x	x	-1	x	4	-6	x
CCNc1nc(NCC)n2c(SCC(=O)Nc3ccccc3[N+](=O)[O-])nnc2n1	-7	21	0	-0.14	-10	-1	x
CC1=CC(C)C2(COC(c3ccc[n+](C)c3)OC2)C(C)C1 (stereo unspecified)	100*	1	x	2	x	x	-1
CN(CC(=O)Nc1ccc(F)c(F)c1F)C(=O)CCCSc1nc2ccccc2[nH]1	x	x	0	x	0	-2	x
Cc1cc(C)c(S(=O)(=O)c2c(C)cccc2C)c(OCC(C)C)n1	96*	74*	0	x	6	-2	u
Cc1cccc(NC(=O)CSc2nc3ccccc3c3nc(CCc4c(C)n[nH]c4C)nn23)c1	19	-3	0	0.0086	27	2	x
C[C@H](CO)N1C[C@H](C)[C@@H](CN(C)C(=O)Nc2ccc(C(F)(F)F)cc2)Oc2c(NS(=O)(=O)c3ccc(F)cc3)cccc2C1=O	x	x	0	x	x	-5	x
O=C(Nc1cccnc1)c1ccccc1Oc1ccccc1	2	15	-1	-1.3	2	0	x
CNCCC(Oc1ccc(C(F)(F)F)cc1)c1ccccc1 (stereo unspecified)	90*	-6	1	-0.85	15	-7	-20
COc1cc(Cl)ccc1NC(=O)COc1ccccc1C(=O)N1CCN(c2ccc(O)cc2)CC1	63*	14	-1	-0.58	17	-2	5
Cc1ccc(NC(=O)c2nc[nH]c2C(=O)N2CCN(c3ccccc3)CC2)cc1	x	34	0	-0.57	-7	-1	x
CCOC(=O)Cn1nc(C(F)F)c(Br)c1C	1	14	-2	0.46	-9	5	x
CCOc1cc(C(c2c(C)[nH][nH]c2=O)c2c(C)[nH][nH]c2=O)ccc1OC(=O)c1cccc([N+](=O)[O-])c1	25	0	1	-1.1	1	-3	x
Cc1ccc(-c2onc3ccc(C=O)cc23)cc1	81*	-12	-5	0.4	-3	-6	-11
O=S1(=O)N=C(Nc2ccc(O)c(CN3CCCCC3)c2)c2ccccc21	55*	32	0	-1.6	-62	-1	-2
Cc1ccc(NS(=O)(=O)c2c(C)[nH]c(C)c2C(=O)N2CCCCC2)c(Br)c1	x	x	0	x	11	-2	x

Source: PubChem BioAssay
